# Assay results reported in ChEMBL document CHEMBL1123594, “Antiradiation compounds. 20. 1-Methylquinolinium(and pyridinium)-2-dithioacetic acid derivatives” (J Med Chem, 1987).
# How the values were obtained:
# [1] = test system: Mus musculus; experiment: Percent survival was determined over a period of 30 days after intraperitoneal administration of a dose of 18.8 mg/kg in mice; assay type: functional; conditions: ip, 720 h
# Procedure, shortened: (§1)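 Female C57 B16 mice (18-20 g), groups of 10, dosed ip in water or 10-20% aqueous ethanol (sometimes with Klucel or a Tween). Whole-body 1000-rad γ-irradiation 30 min after dosing. Survival was followed over 30 days, and animals alive beyond 30 days were counted as protected. Testing was done at Walter Reed Army Institute of Research.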
# [2] = Toxic dose was determined after (ip) administration of a dose of 75 mg/kg in mice at 1000-rad-gamma-radiation for 30 mins; assay type: toxicity, organism-based; set-up: dose 75 mg/kg; conditions: mouse, in vivo
# Procedure, shortened: (§2)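 Drug-toxicity deaths were counted within the radioprotection groups: 10 female C57 B16 mice, dosed by the route stated, then given whole-body 1000-rad γ-irradiation 30 min later. Deaths attributed to compound toxicity occurred before day 5 and were scored separately from the 30-day survival count.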
# [3] = test system: Mus musculus; experiment: Percent survival was determined over a period of 30 days after intraperitoneal administration of a dose of 75 mg/kg in mice; assay type: functional; procedure, shortened: as §1
# [4] = test system: Mus musculus; experiment: Percent survival was determined over a period of 30 days after intraperitoneal administration of a dose of 37.5 mg/kg in mice; assay type: functional; conditions: ip, 720 h; procedure, shortened: as §1
# [5] = test system: Mus musculus; experiment: Percent survival was determined over a period of 30 days after intraperitoneal administration of a dose of 9.4 mg/kg in mice; assay type: functional; conditions: ip, 720 h; procedure, shortened: as §1
# [6] = Toxic dose was determined after (ip) administration of a dose of 18.8 mg/kg in mice at 1000-rad-gamma-radiation for 30 mins; assay type: toxicity, organism-based; set-up: dose 18.8 mg/kg; conditions: mouse, in vivo; procedure, shortened: as §2
# [7] = test system: Mus musculus; experiment: Percent survival was determined over a period of 30 days after intraperitoneal administration of a dose of 4.7 mg/kg in mice; assay type: functional; conditions: ip, 720 h; procedure, shortened: as §1
# [8] = Toxic dose was determined after (ip) administration of a dose of 37.5 mg/kg in mice at 1000-rad-gamma-radiation for 30 mins; assay type: toxicity, organism-based; set-up: dose 37.5 mg/kg; conditions: mouse, in vivo; procedure, shortened: as §2
# [9] = species: Mus musculus; experiment: Percent protective effect was determined in mice using 825 rads for 30 min; assay type: functional
# [10] = test system: Mus musculus; experiment: Percent survival was determined over a period of 30 days after intraperitoneal administration of a dose of 2.34 mg/kg in mice; assay type: functional; conditions: ip, 720 h; procedure, shortened: as §1
# [11] = test system: Mus musculus; experiment: Percent survival was determined over a period of 30 days after intraperitoneal administration of a dose of 4.69 mg/kg in mice; assay type: functional; conditions: ip, 720 h; procedure, shortened: as §1
# [12] = Toxic dose was determined after (ip) administration of a dose of 9.38 mg/kg in mice at 1000-rad-gamma-radiation for 30 mins; assay type: toxicity, organism-based; set-up: dose 9.38 mg/kg; conditions: mouse, in vivo; procedure, shortened: as §2
# [13] = test system: Mus musculus; experiment: Percent survival was determined over a period of 30 days after intraperitoneal administration of a dose of 9.38 mg/kg in mice; assay type: functional; conditions: ip, 720 h; procedure, shortened: as §1
# [14] = test system: Mus musculus; experiment: Percent protective effect was determined in mice using 825 rads for 30 min after administration of 350 mg/kg; assay type: functional
# [15] = test system: Mus musculus; experiment: Percent protective effect was determined in mice using 1000 rads for 30 min after administration of 25 mg/kg; assay type: functional
# [16] = test system: Mus musculus; experiment: Percent survival was determined over a period of 30 days after intraperitoneal administration of a dose of 150 mg/kg in mice; assay type: functional; conditions: ip, 720 h; procedure, shortened: as §1
# [17] = Toxic dose was determined after (ip) administration of a dose of 150 mg/kg in mice at 1000-rad-gamma-radiation for 30 mins; assay type: toxicity, organism-based; set-up: dose 150 mg/kg; conditions: mouse, in vivo; procedure, shortened: as §2
# [18] = test system: Mus musculus; experiment: Percent survival was determined over a period of 30 days after oral administration of a dose of 150 mg/kg in mice; assay type: functional; conditions: 720 h
# Procedure, shortened: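 Female C57 B16 mice (18-20 g), groups of 10, dosed orally. Whole-body 1000-rad γ-irradiation 30 min after dosing. Percent survival was scored over 30 days, with mice surviving beyond 30 days counted as protected.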
# [19] = Toxic dose was determined after (po) administration of a dose of 300 mg/kg in mice at 1000-rad-gamma-radiation for 30 mins; assay type: toxicity, organism-based; set-up: dose 300 mg/kg; conditions: mouse, in vivo; procedure, shortened: as §2
# [20] = test system: Mus musculus; experiment: Percent protective effect was determined in mice using 600 rads for 30 min after administration of 100 mg/kg; assay type: functional
structure (smiles),measurement,setting,value
CN(C)CCNC(=Cc1ccc2ccccc2[n+]1C)NCCN(C)C.[I-],survival at 18.8 mg/kg,[1],0%
same,LD50 at 0.5 h,[2],90 mg/kg
same,survival at 75 mg/kg,"[3]; Mus musculus, ip, 720 h",0%
same,survival at 37.5 mg/kg,[4],0%
COC(CN/C(=C/c1ccc2ccccc2[n+]1C)SC)OC.[I-],survival at 18.8 mg/kg,[1],30%
same,survival at 9.4 mg/kg,[5],0%
same,LD50 at 0.5 h,[6],30 mg/kg
same,survival at 4.7 mg/kg,[7],0%
COCCN/C(=C/c1ccc2ccccc2[n+]1C)SC.[I-],survival at 18.8 mg/kg,[1],0%
same,LD50 at 0.5 h,[8],50 mg/kg
same,survival at 9.4 mg/kg,[5],0%
same,survival at 37.5 mg/kg,[4],0%
O=[N+]([O-])c1ccc(CSC(=S)C[n+]2ccccc2)cc1.[Cl-],Protective effect,[9],33%
CS/C(=C\c1ccc2cc(C)ccc2[n+]1C)N1CCOCC1.[I-],survival at 2.34 mg/kg,[10],0%
same,survival at 4.69 mg/kg,[11],0%
same,LD50 at 0.5 h,[12],15 mg/kg
same,survival at 9.38 mg/kg,[13],60%
N#CC(C#N)=C([S-])[S-].[K+].[K+],Protective effect,[14],>25%
CS/C(=C\c1cccc[n+]1C)N1CCN(C)CC1.[I-],survival at 18.8 mg/kg,[1],10%
same,survival at 9.4 mg/kg,[5],0%
same,LD50 at 0.5 h,[6],60 mg/kg
same,survival at 4.7 mg/kg,[7],0%
N#CC(C#N)=C([S-])[S-].[Zn+2],Protective effect,[15],<25%
NC(=O)c1ccc[n+](CC(=S)[S-])c1,Protective effect,[9],>45%
C=CCSC(=S)C[n+]1ccccc1.[Cl-],Protective effect,[9],>17%
CS/C(=C\c1ccc2ccccc2[n+]1C)NCCCO.[I-],survival at 18.8 mg/kg,[1],0%
same,LD50 at 0.5 h,[8],50 mg/kg
same,survival at 9.4 mg/kg,[5],0%
same,survival at 37.5 mg/kg,[4],0%
CSC(=Cc1ccc2ccccc2[n+]1C)SC.[I-],survival at 150 mg/kg,[16],60%
same,LD50 at 0.5 h,[17],300 mg/kg
same,survival at 150 mg/kg,[18],10%
same,Survival,[3]; 75 mg/kg,0%
same,survival at 37.5 mg/kg,[4],0%
same,LD50 at 0.5 h,[19],> 300 mg/kg
CCOC(=O)C(C#N)=C([S-])[S-].[K+].[K+],Protective effect,[20],50%
CSC(=Cc1cccc[n+]1C)SC.[I-],survival at 18.8 mg/kg,[1],50%
same,survival at 9.4 mg/kg,[5],0%
same,LD50 at 0.5 h,[6],30 mg/kg
same,survival at 4.7 mg/kg,[7],0%
